Screening results (PubChem BioAssay)
ADAM17 inh = ADAM17 inhibition, QFRET primary screen; P78536; recombinant ADAM17, EDANS/DABCYL FRET peptide cleavage; inhibition, % at 6.95 µM; 0.83% of 370,000 active;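 active = inhibition above the mean of compounds lying between control limits plus 3 SD, set per campaign, cut at about 8.5% in these data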;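 also: 0% = DMSO-only wells as the low control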
SKN-1 block = inhibitors of C. elegans SKN-1; C. elegans VP596 Pgst-4::GFP/RFP ratio, acrylamide-induced, 24 h; inhibition, % at 21.8 µM; 0.49% of 360,000 active; AID 624304;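 active = interference check ratio from 0.5 to 1.5 plus GFP to RFP signal ratio inhibition reaching or exceeding a fixed threshold, cut at about 30% in these data, passing the limit was not always enough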
MPTP block = inhibitors of mitochondrial permeability transition pore. isolated mouse mitochondria, Ca2+ swelling absorbance, 30 min. inhibition, % at 10 µM. 1.4% of 360,000 active;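 active = inhibition of 50% or more, scaled per plate between neutral and stimulator controls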;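 also: 0% = DMSO wells given calcium and 100% = 1 mM EGTA wells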
MT1-MMP act inh = blocks activation of human MT1-MMP; P50281; HT1080 RFP-PRO-GFP cells, GFP/RFP ratio fluorescence, overnight; percent of plate control window, DMSO zero; GFP/RFP ratio change, % at 20 µM; 0.061% of 360,000 active;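 active = GFP/RFP ratio change of at least 30% with cell ATP level not reduced by more than half and red fluorescence within 50% of control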
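Assay system: HT1080 RFP-PRO-GFP cells | Dosing: 20 µM single dose, 1% DMSO | Incubation: Cells overnight before dosing, compound overnight, 37 °C, 5% CO2 | Evaluation: GFP/RFP fluorescence ratio | Control set: DMSO-only wells and HT1080 RFP-L50D-GFP cell wells as references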
ADAM10 inh = inhibitors of human ADAM10; recombinant ADAM10, EDANS/DABCYL FRET peptide cleavage, 3 h; inhibition, % at 7 µM; 0.62% of 370,000 active; AID 720582;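 active = inhibition above a per-campaign cutoff equal to the mean of compounds falling between control-based bounds plus 3 SD, cut at about 20% in these data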;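 also: 0% = DMSO wells while the 100% control is not disclosed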
Target sequence (O14672 214-748 limits assumed): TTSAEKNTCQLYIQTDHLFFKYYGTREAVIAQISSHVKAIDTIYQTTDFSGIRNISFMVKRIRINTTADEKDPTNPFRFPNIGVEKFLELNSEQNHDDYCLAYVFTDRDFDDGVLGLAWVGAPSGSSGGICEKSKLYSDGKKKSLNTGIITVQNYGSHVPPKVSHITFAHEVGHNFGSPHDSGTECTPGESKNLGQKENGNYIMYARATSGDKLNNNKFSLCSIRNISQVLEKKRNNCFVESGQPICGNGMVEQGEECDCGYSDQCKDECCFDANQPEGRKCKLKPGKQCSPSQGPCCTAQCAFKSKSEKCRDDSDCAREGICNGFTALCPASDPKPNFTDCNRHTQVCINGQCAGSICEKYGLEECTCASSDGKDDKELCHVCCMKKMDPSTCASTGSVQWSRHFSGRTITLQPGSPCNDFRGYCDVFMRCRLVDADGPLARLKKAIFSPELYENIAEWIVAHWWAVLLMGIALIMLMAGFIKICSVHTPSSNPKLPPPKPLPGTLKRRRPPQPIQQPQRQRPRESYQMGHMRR
NR3A LBD binder = modulates the human NR3A ligand-binding domain | NR3A LBD differential scanning fluorimetry, Tm shift; 0% = protein alone, 100% = glycine-bound protein | Tm shift relative to glycine control, % at 25 µM | 2.5% of 340,000 active;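 active = melting temperature shift of at least 10% of the positive control shift, at one fixed dose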
Rh123 counter = Rhodamine 123 counter-screen of mitochondrial pore hits; isolated mitochondria, membrane potential, Rhodamine 123 fluorescence; 78% of 5,000 active; AID 624504; shares compounds with MPTP block; inhibition, % at 10 µM; in the data active = inhibition above about 22%;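 also: 0% = DMSO vehicle and 100% = positive control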
MPTP abs DR = MPTP inhibition, dose response swelling confirmation | shares compounds with MPTP block | 58% of 780 active | IC50, µM | isolated mitochondria swelling, absorbance; in the data active = IC50 below about 20 µM
MPTP counter DR = active in counter-screen for permeability transition pore inhibitors; shares compounds with MPTP block; isolated mitochondria counterscreen, fluorescence read-out; IC50, µM; 49% of 780 active; AID 651564; in the data active = IC50 below about 80 µM
Numbers without * were called inactive; i = inactive; nt = not tested or not shown. Only some compounds are listed: those with a hit (about 4.7% of all), similar ones and a draw of the others.

SMILES	ADAM17 inh	SKN-1 block	MPTP block	MT1-MMP act inh	ADAM10 inh	NR3A LBD binder	Rh123 counter	others
COc1ccccc1C(=O)Nc1ccnn1C1CCN(Cc2cnc(N(C)C)s2)CC1	-1	2	0	1	7	-1	nt
CCC(C)c1ccccc1N1CC(C(=O)Nc2ccc(S(=O)(=O)N3CCOCC3)cc2)CC1=O (configuration not stated)	-13	-11	-1	0	-5	-2	nt
O=C(Nc1ccccc1)c1nc[nH]c1C(=O)NCCCNC(=O)c1[nH]cnc1C(=O)Nc1ccccc1	-1	-3	-1	-1	9	9	nt
Cc1ccc(-n2[nH]c(C)c(/C=N/Nc3ccc([N+](=O)[O-])cc3[N+](=O)[O-])c2=O)cc1	2	14	112*	22	5	22*	69*
CC(CNC(=S)Nc1cc(F)cc(F)c1)CSc1ccc(Cl)cc1 (configuration not stated)	6	8	97*	-2	13	10*	89*
COc1ccc(C2SCC(=O)N2CCc2ccc(OC)c(OC)c2)cc1 (configuration not stated)	1	1	71*	-14	5	1	33*
O=C(Nc1nc(-c2ccccn2)cs1)c1ccc([N+](=O)[O-])o1	-2	3	0	3	6	-5	nt
CC(C)(C)C(=O)O/N=C(\N)c1ccc(Oc2cc(Cl)cc(Cl)c2)c([N+](=O)[O-])c1	-7	-8	1	1	2	-3	nt
Cn1nc(-c2ccc(Cl)cc2)c2cc(C(=O)NCCN3CCOCC3)sc21	-69	15	-2	-3	-275	-1	nt
CC(C)(C)C1=CC(=O)C(=O)C(C(C)(C)C)=C1	nt	3	80*	7	nt	5	4
COc1ccc(NS(=O)(=O)c2ccc(N3CCCCC3)c(N)c2)cc1	5	-8	90*	10	-8	-6	87*
CCN1/C(=C/c2ccc3cc(C)ccc3[n+]2CC)Sc2cc(C)ccc21	-4	56	98*	-23	-4	0	103*
O=C1NC(=S)SC1=Cc1ccccc1Cl	1	-17	90*	5	5	-5	91*
COc1ccccc1N1C(=O)N(C(C)=O)C2C1Nc1ccccc1N2C (configuration not stated)	-11	17	3	-165	-31	-1	nt
O=C(/C(=N\Nc1ccc([N+](=O)[O-])cc1)Sc1nnnn1-c1ccccc1)c1ccccc1	-3	15	94*	-1	4	-11	90*
FC(F)(F)c1cccc(N2CCN(C(=S)NC3CCCCC3)CC2)c1	2	-8	81*	-5	7	-1	72*
CC(=O)c1cccc(NS(=O)(=O)c2ccc(-c3cnc(C4CC4)o3)cc2)c1	4	-7	94*	-8	3	-8	94*
Oc1ccc(C[C@@H]2CNCCN2CCc2cccc3ccccc23)cc1	-2	-17	84*	-8	0	0	-14	MPTP abs DR=14*;MPTP counter DR=>80
O=C(NC(NC(=S)Nc1c(Cl)cc(Cl)cc1Cl)C(Cl)(Cl)Cl)OCc1ccccc1 (configuration not stated)	-2	14	78*	-24	1	21*	63*
O=C(O)c1cccc(S(=O)(=O)Nc2ccccc2C(=O)NCCc2ccccc2)c1	-3	3	0	4	-2	4	nt
Cc1ccc(SCc2cc(=O)[nH]c(/N=C(\N)Nc3cccc4ccccc34)n2)cc1	0	6	4	-2	1	-2	nt
Cc1ccc(NC(=O)NCc2cccnc2)cc1	-1	1	0	1	-7	-1	nt
COc1cc(C(=O)N(C)CC2CCN(CCc3cccc(C(F)(F)F)c3)CC2)ccc1C	-4	3	81*	4	-1	-3	1	MPTP abs DR=7.6*;MPTP counter DR=25*
CC1(C)CC2CC(C)(CN2S(=O)(=O)c2ccc(C(=O)Nc3cc(S(=O)(=O)N4CCOCC4)ccc3Cl)cc2)C1 (configuration not stated)	2	6	3	-3	1	0	nt
CCOc1ccc(C(C)NC(=S)NCc2ccc(Cl)cc2)cc1 (configuration not stated)	3	14	60*	0	10	5	94*
SMILES	ADAM17 inh	SKN-1 block	MPTP block	MT1-MMP act inh	ADAM10 inh	NR3A LBD binder	Rh123 counter	others
S=c1nccc(-c2ccc3c(c2)CCO3)[nH]1	-8	-25	0	-4	-5	4	nt
O=C(OCC(=O)c1ccc(Cl)s1)c1cncc(Br)c1	-4	-16	0	-7	-4	-1	nt
O=C(NC1CCCC1)c1cc(COc2ccc3ncccc3c2)on1	nt	1	95*	-1	nt	2	94*
CC(C)Sc1nnc(Cn2c(=O)sc3ccccc32)n1-c1ccccc1	-2	0	-4	0	-3	-3	nt
CCCc1nn2c(N)c(/C=C3\C=Nc4ccccc43)c(=O)nc2s1	-3	-6	4	0	-10	2	nt
Oc1ccccc1/C=N/NC(=S)NC1CC2CC1C1C=CCC21 (configuration not stated)	-3	-13	59*	5	-11	9	54*
COc1cccc(NC(=O)Nc2ccc(C)c(Cl)c2)c1	-4	9	80*	6	-3	34*	90*
CCOc1c2ccccc2nn1CCOC	1	-13	0	5	-9	2	nt
COC(=O)c1ccc(C2=NOC(C)(c3nnc(Cc4ccccc4)o3)C2)cc1 (configuration not stated)	4	-8	-1	1	8	0	nt
O=C(NCCC1=CCCCC1)Nc1ccc2nsnc2c1	-106	-6	85*	0	-303	2	85*
Fc1ccc(-[n+]2nc(Nc3ccccc3)sc2-c2cccc(Cl)c2Cl)cc1	4	-22	95*	-4	7	10	109*
O=C(Nc1ccc(-c2nc3ccccc3o2)cc1)c1ccc(N2CCOCC2)c([N+](=O)[O-])c1	-6	31	87*	0	-10	14*	64*
CCOC(=O)c1ccc(NC(=S)NC2CCCC2)cc1	1	7	95*	2	6	-6	96*
CCc1sc(NC(=O)CN2CCC(C(N)=O)CC2)nc1-c1ccccc1	-1	3	2	1	-4	-2	nt
Cc1nc2ccc(NS(=O)(=O)c3ccccc3Cl)cc2s1	-9	-1	1	-4	-5	-1	nt
CCC(NC(=S)NCc1ccc(F)cc1)c1ccc(C(C)C)cc1 (configuration not stated)	7	11	79*	0	13	10	91*
